Results from ChEMBL document CHEMBL1138153, “N-substituted 4beta-methyl-5-(3-hydroxyphenyl)-7alpha-amidomorphans are potent, selective kappa opioid receptor antagonists” (J Med Chem, 2006).

Tests used:
[1] = target: Mu-type opioid receptor (Homo sapiens) (UniProt P35372); experiment: Inhibition of DAMGO stimulated [35S]GTP-gamma-S binding to cloned human mu opioid receptor expressed in CHO cells; type: functional, cell-based
How it was run: (§1)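 Antagonism measured as a rightward shift of the agonist concentration–response curve for [35S]GTPγS binding in CHO cells expressing the cloned human receptor. Curves were run with and without one fixed concentration of test compound. Ke = [L]/(DR − 1), where [L] is the test compound concentration and DR is the ratio of agonist EC50 with versus without test compound.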

[2] = target: Delta-type opioid receptor (Homo sapiens) (UniProt P41143); experiment: Inhibition of DPDPE stimulated [35S]GTP-gamma-S binding to cloned human delta opioid receptor expressed in CHO cells; type: functional, cell-based; how it was run: as §1
Sequence of Delta-type opioid receptor (Homo sapiens) (P41143 whole entry): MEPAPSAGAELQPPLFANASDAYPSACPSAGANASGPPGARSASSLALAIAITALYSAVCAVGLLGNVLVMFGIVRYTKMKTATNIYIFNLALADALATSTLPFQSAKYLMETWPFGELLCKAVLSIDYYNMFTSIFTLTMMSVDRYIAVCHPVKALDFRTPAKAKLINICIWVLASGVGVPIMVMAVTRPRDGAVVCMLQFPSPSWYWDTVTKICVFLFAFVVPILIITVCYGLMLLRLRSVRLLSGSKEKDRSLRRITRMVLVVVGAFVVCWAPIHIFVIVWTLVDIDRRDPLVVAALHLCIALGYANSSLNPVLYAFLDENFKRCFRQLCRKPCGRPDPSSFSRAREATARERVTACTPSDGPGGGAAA

[3] = target: Kappa-type opioid receptor (Homo sapiens) (UniProt P41145); experiment: Inhibition of U69,593 stimulated [35S]GTP-gamma-S binding to cloned human kappa opioid receptor expressed in CHO cells; type: functional, cell-based; how it was run: as §1
Sequence of Kappa-type opioid receptor (Homo sapiens) (P41145 whole entry): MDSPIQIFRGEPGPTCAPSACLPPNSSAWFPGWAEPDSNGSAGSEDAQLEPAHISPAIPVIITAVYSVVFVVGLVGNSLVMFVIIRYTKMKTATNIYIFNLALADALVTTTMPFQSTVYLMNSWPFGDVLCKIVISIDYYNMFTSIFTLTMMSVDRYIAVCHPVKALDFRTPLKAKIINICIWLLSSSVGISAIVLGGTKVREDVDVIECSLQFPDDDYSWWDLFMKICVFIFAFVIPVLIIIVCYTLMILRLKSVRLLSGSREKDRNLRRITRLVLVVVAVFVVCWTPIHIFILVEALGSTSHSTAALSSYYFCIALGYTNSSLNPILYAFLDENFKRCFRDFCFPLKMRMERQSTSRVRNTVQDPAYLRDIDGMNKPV

[4] = target: Opioid receptors; mu & kappa (Homo sapiens) (UniProt P41145+P35372); experiment: Selectivity for human kappa opioid receptor over human mu opioid receptor; type: protein assay
Sequence of Opioid receptors; mu & kappa (Homo sapiens) (P35372 whole entry, looked up): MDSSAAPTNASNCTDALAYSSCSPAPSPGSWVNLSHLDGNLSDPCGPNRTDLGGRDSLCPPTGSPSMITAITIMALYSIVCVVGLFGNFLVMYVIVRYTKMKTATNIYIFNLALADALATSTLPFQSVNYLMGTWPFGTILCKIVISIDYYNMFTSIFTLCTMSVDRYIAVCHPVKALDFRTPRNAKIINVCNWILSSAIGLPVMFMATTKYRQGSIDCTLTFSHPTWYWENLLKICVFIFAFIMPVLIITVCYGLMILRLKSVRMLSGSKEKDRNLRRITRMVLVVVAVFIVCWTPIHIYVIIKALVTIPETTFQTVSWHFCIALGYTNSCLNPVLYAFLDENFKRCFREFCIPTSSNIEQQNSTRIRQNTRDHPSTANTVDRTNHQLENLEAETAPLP
Sequence of Opioid receptors; mu & kappa (Homo sapiens) (P41145 whole entry, looked up): as the sequence (P41145 whole entry) above

[5] = target: Opioid receptors; delta & kappa (Homo sapiens) (UniProt P41145+P41143); experiment: Selectivity for human kappa opioid receptor over human delta opioid receptor; type: protein assay
Sequence of Opioid receptors; delta & kappa (Homo sapiens) (P41143 whole entry, looked up): as the sequence (P41143 whole entry) above
Sequence of Opioid receptors; delta & kappa (Homo sapiens) (P41145 whole entry, looked up): as the sequence (P41145 whole entry) above

Sequence of Mu-type opioid receptor (Homo sapiens) (P35372 whole entry): as the sequence (P35372 whole entry, looked up) above

Row | Structure (SMILES) | Ke [1] [nM] | Ke [2] [nM] | Ke [3] [nM] | Ratio Ke [4] | Ratio Ke [5]
1 | COc1ccc2c(c1)CCN(CCC(=O)N[C@H]1CC3CC(c4cccc(O)c4)(C1)C(C)CN3CCCc1ccccc1)C2 (stereo partly specified) | 261 | 42 | 0.12 | 2180 | 350
2 | Cc1ccccc1CCCN1CC(C)C2(c3cccc(O)c3)CC1C[C@H](NC(=O)CCN1CCc3ccccc3C1)C2 (stereo partly specified) | 41 | 20 | 0.2 | 205 | 100
3 | Cc1ccccc1CN1CC(C)C2(c3cccc(O)c3)CC1C[C@H](NC(=O)CCN1CCc3ccccc3C1)C2 (stereo partly specified) | > 500 | > 500 | 6.1 | > 82 | > 82
4 | Cc1ccccc1CCN1CC(C)C2(c3cccc(O)c3)CC1C[C@H](NC(=O)CCN1CCc3ccccc3C1)C2 (stereo partly specified) | 28 | 25 | 0.04 | 700 | 625
5 | CC1CN(CCCc2ccccc2)C2C[C@H](NC(=O)CCN3CCc4c(O)cccc4C3)CC1(c1cccc(O)c1)C2 (stereo partly specified) | 4.6 | 25 | 0.07 | 66 | 357
6 | COc1cc2c(cc1OC)CN(CCC(=O)N[C@H]1CC3CC(c4cccc(O)c4)(C1)C(C)CN3CCCc1ccccc1)CC2 (single isomer, unassigned; (-)) | 218 | 40 | 0.54 | 404 | 74
7 | CCCCCCN1CC(C)C2(c3cccc(O)c3)CC1C[C@H](NC(=O)CCN1CCc3ccccc3C1)C2 (stereo partly specified) | 103 | 145 | 0.2 | 515 | 725
8 | CC1CN(CCCc2ccccc2)C2C[C@H](NC(=O)CCN3CCc4cc(O)ccc4C3)CC1(c1cccc(O)c1)C2 (stereo partly specified) | 26 | 32 | 0.3 | 87 | 107
9 | CC1CN(CCCc2ccsc2)C2C[C@H](NC(=O)CCN3CCc4ccccc4C3)CC1(c1cccc(O)c1)C2 (stereo partly specified) | 52 | 29 | 1.1 | 47 | 26
10 | COc1ccc2c(c1)CN(CCC(=O)N[C@H]1CC3CC(c4cccc(O)c4)(C1)C(C)CN3CCCc1ccccc1)CC2 (stereo partly specified) | 28 | 35 | 0.28 | 100 | 125
11 | CC(C)[C@@H](CN1CC[C@@](C)(c2cccc(O)c2)[C@@H](C)C1)NC(=O)[C@H]1Cc2ccc(O)cc2CN1 |  |  | 0.02 |  | 
12 | CC1CCN(CCC(=O)N[C@H]2CC3CC(c4cccc(O)c4)(C2)C(C)CN3CCCc2ccccc2)CC1 (stereo partly specified) | 176 | 313 | 0.47 | 374 | 666

The next lines start with the values.

Row | Ke [1] [nM] | Ke [2] [nM] | Ke [3] [nM] | Ratio Ke [4] | Ratio Ke [5] | Structure (SMILES)
13 | 25 | 19 | 1.8 | 14 | 11 | CC1CN(CCCc2cccs2)C2C[C@H](NC(=O)CCN3CCc4ccccc4C3)CC1(c1cccc(O)c1)C2 (stereo partly specified)
14 | 52 | 62 | 0.09 | 578 | 689 | CC1CN(CCCc2ccccc2)C2C[C@H](NC(=O)CCN3CCc4ccc(O)cc4C3)CC1(c1cccc(O)c1)C2 (stereo partly specified)
15 | 259 | 77 | 2.2 | 118 | 35 | CC1CN(CCCc2ccccc2)C2C[C@H](NC(=O)CCN3CCOCC3)CC1(c1cccc(O)c1)C2 (stereo partly specified)
16 | 48 | 13 | 0.09 | 533 | 144 | CC1CN(CCCc2ccccc2)C2C[C@H](NC(=O)CCN3CCc4ccccc4C3)CC1(c1cccc(O)c1)C2 (stereo partly specified)
17 | 35 | 52 | 0.32 | 109 | 163 | CC1CN(CCCc2ccco2)C2C[C@H](NC(=O)CCN3CCc4ccccc4C3)CC1(c1cccc(O)c1)C2 (stereo partly specified)
18 | 82 | 186 | 0.87 | 94 | 214 | CC1CN(CCCc2ccccc2)C2C[C@H](NC(=O)CCN3CCN(C)CC3)CC1(c1cccc(O)c1)C2 (stereo partly specified)
19 | 42 | 33 | 0.24 | 175 | 138 | CC1CN(CCCc2ccccc2)C2C[C@H](NC(=O)CCN3CCCCC3)CC1(c1cccc(O)c1)C2 (stereo partly specified)
